Experimental data as given in ChEMBL document CHEMBL4007433, “Design, synthesis, biological evaluation and molecular modeling study of novel macrocyclic bisbibenzyl analogues as antitubulin agents” (Eur J Med Chem, 2017).
Structures can show the parent of a compound that is named as a salt. Activity calls are given as the source filed them. No cut-off for these calls is given here.

What was measured:
Homo sapiens [1] = species: Homo sapiens; assay: Inhibition of alpha-tubulin polymerization in human HCC1428 cells at 3 uM after 24 hrs by confocal microscopic method; assay type: cell-based
Summary of the method: (§1)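 HCC1428 cells grown on glass coverslips and treated 24 h; 1 µM vincristine and DMSO as controls. Fixed in cold methanol/acetone (1:1) 5 min, then blocked 20 min in 3% goat serum with 0.1% Triton X-100. Stained with mouse anti-α-tubulin and a FITC secondary, DAPI 4 µg/mL 15 min. Imaged by confocal microscopy; three independent experiments.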

K562 = assay: Antiproliferative activity against human K562 cells after 48 hrs by MTT assay; assay type: functional, cell-based; settings: K562, 48 h
[2] = Antiproliferative activity against human HCC1428 cells after 48 hrs by MTT assay; assay type: functional, cell-based; settings: HCC1428, 48 h
PC-3 = assay: Antiproliferative activity against paclitaxel-resistant human PC3 cells after 48 hrs by MTT assay; assay type: functional, cell-based; settings: PC-3, 48 h
HT-29 = assay: Antiproliferative activity against human HT-29 cells after 48 hrs by MTT assay; assay type: functional, cell-based; settings: HT-29, 48 h
HeLa = assay: Antiproliferative activity against human HeLa cells after 48 hrs by MTT assay; assay type: functional, cell-based
Homo sapiens [3] = species: Homo sapiens; assay: Inhibition of alpha-tubulin polymerization in human HCC1428 cells at 6 to 10 uM after 24 hrs by confocal microscopic method; assay type: cell-based; summary of the method: as §1
[4] = Cell cycle arrest in human HCC1428 cells assessed as accumulation at S phase at 3 uM after 24 hrs by propidium iodide staining based flow cytometry (reference value: 24.46%); assay type: functional
Homo sapiens [5] = species: Homo sapiens; assay: Inhibition of alpha-tubulin polymerization in human HCC1428 cells at 3 to 6 uM after 24 hrs by confocal microscopic method; assay type: cell-based; summary of the method: as §1
[6] = Cell cycle arrest in human HCC1428 cells assessed as accumulation at G2/M phase at 3 uM after 24 hrs by propidium iodide staining based flow cytometry (reference value: […]%); assay type: functional
[7] = Cell cycle arrest in human HCC1428 cells assessed as accumulation at S phase at 6 uM after 24 hrs by propidium iodide staining based flow cytometry (reference value: 24.46%); assay type: functional
HCC1428 [8] = assay: Cell cycle arrest in human HCC1428 cells assessed as accumulation at G2/M phase after 24 hrs by propidium iodide staining based flow cytometry; assay type: functional
Bos taurus [9] = species: Bos taurus; assay: Inhibition of bovine brain tubulin polymerization at 5 to 10 uM measured every 1 min for 1 hr by spectrophotometric method
Summary of the method: (§2)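 Bovine brain tubulin (>97% pure) in G-PEM buffer (80 mM PIPES, 0.5 mM EGTA, 1.0 mM GTP, pH 6.9) with 0.1% DMSO, set up at 4 °C with or without compound, using a commercial HTS kit. Vincristine and taxol at 5 µM as controls. Polymerization followed by A340 every 1 min for 1 h at 37 °C.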

HCC1428 [10] = assay: Antiproliferative activity against human HCC1428 cells at 2 to 4 uM […] by RTCA; assay type: functional, cell-based
Summary of the method: (§3)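 Real-time impedance (xCELLigence RTCA DP) monitoring of HCC1428 cells plated at 2000 cells/well in E-plate 16. Cells kept in RPMI-1640 with 2% FBS at 37 °C, 5% CO2 throughout. Growth curves recorded over 84 h of compound exposure. Representative of three independent experiments.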

[11] = Cell cycle arrest in human HCC1428 cells assessed as accumulation at G2/M phase at 6 uM after 24 hrs by propidium iodide staining based flow cytometry (reference value: […]%); assay type: functional
[12] = Cell cycle arrest in human HCC1428 cells assessed as accumulation at G1 phase at 6 uM after 24 hrs by propidium iodide staining based flow cytometry (reference value: 62.61%); assay type: functional
[13] = Cell cycle arrest in human HCC1428 cells assessed as accumulation at G1 phase at 3 uM after 24 hrs by propidium iodide staining based flow cytometry (reference value: 62.61%); assay type: functional
[14] = Cell cycle arrest in human HCC1428 cells assessed as accumulation at S phase at 1 uM after 24 hrs by propidium iodide staining based flow cytometry (reference value: 24.46%); assay type: functional
Homo sapiens [15] = species: Homo sapiens; assay: Inhibition of alpha-tubulin polymerization in human HCC1428 cells at 1 uM after 24 hrs by confocal microscopic method; assay type: cell-based; summary of the method: as §1
[16] = Cell cycle arrest in human HCC1428 cells assessed as accumulation at G1 phase at 1 uM after 24 hrs by propidium iodide staining based flow cytometry (reference value: 62.61%); assay type: functional
HCC1428 [17] = assay: Antiproliferative activity against human HCC1428 cells at 1 uM […] by RTCA; assay type: functional, cell-based; summary of the method: as §3
[18] = Cell cycle arrest in human HCC1428 cells assessed as accumulation at G2/M phase at 1 uM after 24 hrs by propidium iodide staining based flow cytometry (reference value: […]%); assay type: functional
Bos taurus [19] = species: Bos taurus; assay: Inhibition of bovine brain tubulin polymerization at 5 uM measured every 1 min for 1 hr by spectrophotometric method; summary of the method: as §2

| SMILES | IC50 (K562) | IC50 (HT-29) | IC50 (HeLa) | IC50 [2] | other results |
| --- | --- | --- | --- | --- | --- |
| COc1cccc2c1Oc1cc(O)c(O)cc1CCc1ccc(O)c(c1)Oc1ccc(cc1)CC2 | 1.74 µM | 1.98 µM | 2.61 µM | 1.51 µM | Activity [4]: 23.66%; inhibition (Homo sapiens [5]): Active; Activity [6]: 37.7%; Activity [7]: 11.12%; Activity (HCC1428 [8]): Dose-dependent effect; inhibition (Bos taurus [9]): Active; Activity (HCC1428 [10]): Active; Activity [11]: 85.34%; IC50 (PC-3): 5.51 µM; Activity [12]: 3.54%; Activity [13]: 38.6% |
| Oc1ccc2cc1Oc1cccc(c1)CCc1ccc(O)c(c1)Oc1ccc(cc1O)CC2 | 10.9 µM | 12.4 µM | 19.5 µM | 19.5 µM | – |
| CC[C@]1(O)C[C@H]2CN(CCc3c([nH]c4ccccc34)[C@@](C(=O)OC)(c3cc4c(cc3OC)N(C=O)[C@H]3[C@@](O)(C(=O)OC)[C@H](OC(C)=O)[C@]5(CC)C=CCN6CC[C@]43[C@@H]65)C2)C1 [VINCRISTINE] | – | – | – | – | Activity [14]: 6.96%; inhibition (Homo sapiens [15]): Active; Activity [16]: 4.15%; Activity (HCC1428 [17]): Active; Activity [18]: 88.89%; inhibition (Bos taurus [19]): Active |
| Oc1cc2ccc1Oc1cccc(c1)CCc1ccc(O)c(c1)Oc1ccc(cc1)CC2 | 15.7 µM | 12.7 µM | 18.9 µM | 22.4 µM | – |
| Oc1ccc2cc1Oc1ccc(cc1)CCc1cccc(O)c1Oc1ccc(cc1)CC2 | 8.52 µM | 7.57 µM | 10.5 µM | 9.25 µM | IC50 (PC-3): 10.9 µM |
| Oc1ccc2c(c1)CCc1ccc(O)c(c1)Oc1ccc(cc1)CCc1cccc(O)c1O2 | 14.1 µM | 7.98 µM | 15.9 µM | 10.8 µM | – |
| Oc1ccc2cc1Oc1ccc(cc1)/C=C\c1cccc(O)c1Oc1ccccc1CC2 | 19.2 µM | 9.6 µM | 21.9 µM | 17.1 µM | – |
| Oc1cc2c(cc1O)Oc1c(O)cccc1CCc1ccc(cc1)Oc1cc(ccc1O)CC2 | 6.16 µM | 7.51 µM | 10.4 µM | 8.46 µM | IC50 (PC-3): 7.7 µM |
| CC(=O)O[C@H]1C(=O)[C@@]2(C)[C@H]([C@H](OC(=O)c3ccccc3)[C@]3(O)C[C@H](OC(=O)[C@H](O)[C@@H](NC(=O)c4ccccc4)c4ccccc4)C(C)=C1C3(C)C)[C@]1(OC(C)=O)CO[C@@H]1C[C@@H]2O | – | – | – | – | inhibition (Bos taurus [19]): inactive |

More lines, main results first:

| IC50 (K562) | IC50 (HT-29) | IC50 (HeLa) | SMILES | IC50 [2] | other results |
| --- | --- | --- | --- | --- | --- |
| 7.02 µM | 7.98 µM | 11.7 µM | Oc1ccc2cc1Oc1ccc(cc1)CCc1ccc(O)c(c1)Oc1cccc(c1)CC2 | 10.7 µM | inhibition (Homo sapiens [1]): inactive; IC50 (PC-3): 13.4 µM; inhibition (Homo sapiens [3]): Active |
| 21.6 µM | 12.4 µM | 21.5 µM | Oc1ccc2cc1Oc1ccc(cc1)CCc1cccc(O)c1Oc1ccccc1CC2 | 19 µM | – |
| 25.3 µM | 15.9 µM | 26.8 µM | Oc1ccc2c(c1)CCc1ccc(O)c(c1)Oc1ccc(cc1O)CCc1cccc(O)c1O2 | 22 µM | – |
| 6.06 µM | 11.6 µM | 15.8 µM | Oc1cc2ccc1Oc1ccc(cc1)CCc1cccc(O)c1Oc1cccc(c1)CC2 | 7.69 µM | – |
| 0.57 µM | 1.76 µM | 1.23 µM | COc1cccc2c1C(=O)c1c(O)c3c(c(O)c1C2=O)C[C@@](O)(C(=O)CO)C[C@@H]3O[C@H]1C[C@H](N)[C@H](O)[C@H](C)O1 [DOXORUBICIN HYDROCHLORIDE] | 1.77 µM | IC50 (PC-3): 16.9 µM |
| 10.2 µM | 11.5 µM | 22.7 µM | Oc1ccc2cc1Oc1ccc(cc1)CCc1ccc(O)c(c1)Oc1ccc(cc1)CC2 | 15.3 µM | – |
| 24.9 µM | 17 µM | 27.4 µM | Oc1ccc2cc1Oc1ccc(cc1)CCc1cccc(O)c1Oc1ccc(cc1O)CC2 | 19.5 µM | – |
| 15.6 µM | 14.8 µM | 29.4 µM | Oc1ccc2cc1Oc1ccc(cc1)CCc1ccc(O)c(c1)Oc1ccc(cc1O)CC2 | 20.1 µM | – |
| 29.9 µM | 20.1 µM | 28.3 µM | Oc1ccc2cc1Oc1ccc(cc1)CCc1cc(O)c(c(O)c1)Oc1cccc(c1)CC2 | 25.2 µM | – |
